Results from article PMC6929040 (ACS Synthetic Biology, 2019).
Entries after “also recorded” stand apart in the source; their conditions may differ.

Columns and labels:
[1] = biological target: human 5-HTR4b (Homo sapiens, UniProt Q13639); test: Luciferase-based 5-HTR4b assay in yeast; assay type: cell-based; conditions: for confirmation as 5-HTR4b ligand by dose response curves: 5-HTR4b assay strain vs control strain with blank plasmid in lieu of 5-HTR4b; for natural products library screening result (Z-score normalized to serotonin): 803-member library; for natural products library screening result (Z-score normalized to serotonin) / anti-infection library screening result (Z-score): singlets; for anti-infection library screening result (Z-score): 403-member library
Sequence of human 5-HTR4b (Q13639 whole entry): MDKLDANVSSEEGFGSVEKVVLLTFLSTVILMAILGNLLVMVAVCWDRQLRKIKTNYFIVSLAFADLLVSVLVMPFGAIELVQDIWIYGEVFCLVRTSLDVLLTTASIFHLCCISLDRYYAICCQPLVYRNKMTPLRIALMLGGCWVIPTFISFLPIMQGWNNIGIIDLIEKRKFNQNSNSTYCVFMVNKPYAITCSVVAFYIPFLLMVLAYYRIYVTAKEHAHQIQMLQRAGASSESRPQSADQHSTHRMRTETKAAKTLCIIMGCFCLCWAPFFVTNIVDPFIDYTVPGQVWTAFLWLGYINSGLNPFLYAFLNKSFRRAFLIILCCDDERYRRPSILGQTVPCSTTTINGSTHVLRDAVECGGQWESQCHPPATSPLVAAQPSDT

[2] = tested on: human colon epithelial cells (Caco-2); test: Cell migration assay; assay type: cell-based; conditions: Caco-2, 10 μM, 48 h, vs PBS control
Method in brief: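 Caco-2 cells grown at 37 °C, 5% CO2 in high-glucose DMEM with 10% FBS and 1% penicillin-streptomycin. Cells at (1–2) × 10^5 cells/mL were seeded into both wells of culture inserts and left overnight to attach. Inserts were then removed and cells washed twice with PBS. […] Imaged at 0, 24 and 48 h, and the cell-free zone was measured.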

[3] = tested on: human colon epithelial cells (Caco-2); test: Colon cell wound healing scratch assay; assay type: cell-based; conditions: Caco-2 scratch assay, 10 μM, 48 h, vs PBS control
[4] = tested on: yeast (PPY1808); test: Toxicity assessment in yeast; assay type: cell-based, Saccharomyces cerevisiae; conditions: yeast incubated 2.5 h, 0, 10 μM, 100 μM

Structure (SMILES) | confirmation as 5-HTR4b ligand by dose response curves [1] | natural products library screening result (Z-score normalized to serotonin) ([1]; 10 μM) | further results
Nc1ccc2cc3ccc(N)cc3nc2c1 [proflavine] |  |  | anti-infection library screening result (Z-score) ([1]; 10 μM): hits; cell motility (cell migration) [2]: did not result in a significant increase; wound healing [3]: did not result in a significant increase; toxicity to yeast [4]: toxic at high concentrations
CCn1cc(C(=O)O)c(=O)c2ccc(C)nc21 [nalidixic acid] | could not confirm | hits | 
O=C(O)CCCc1c[nH]c2ccccc12 [3-indolebutyric acid] | could not confirm | hits | 
NCCc1c[nH]c2ccc(O)cc12 [serotonin] |  | hits | signal increase after activation ([1]; pH = 7, 100 mg/L serotonin, 2 h ligand incubation, 30 min luciferase substrate incubation): 38 fold
CC1(C)C2CCC1(C)C(O)C2 (centres unmarked) [borneol] | could not confirm |  | anti-infection library screening result (Z-score) ([1]; 1 μM): hits
O=c1cc(-c2ccccc2)oc2cc(O)c(O)c(O)c12 [baicalein] | could not confirm | hits | 
NCCc1c[nH]c2ccccc12 [tryptamine] | confirmed | hits | 
CN(C)CCc1ccc(O)cc1 [hordenine] |  | hits | anti-infection library screening result (Z-score) ([1]; 10 μM): hits; cell motility (cell migration) [2]: significantly (P < 0.01) increase cell motility; also recorded: statistically significantly different than the PBS control (P < 0.01); wound healing [3]: statistically significant increase in wound healing (P < 0.05); also recorded: statistically significantly different than the PBS control (P < 0.05)
O=C(CC1NCCCC1O)Cn1cnc2cc(Br)c(Cl)cc2c1=O (centres unmarked) [halofuginone] |  | hits | cell motility (cell migration) [2]: results only in increased wound healing; wound healing [3]: statistically significant increase in wound healing (P < 0.05); also recorded: statistically significantly different than the PBS control (P < 0.05)
Cc1nc(Nc2ccc(F)cc2)nc(N2CCc3ccccc3C2C)c1C (centres unmarked) [revaprazan] |  |  | anti-infection library screening result (Z-score) ([1]; 1 μM): hits; cell motility (cell migration) [2]: statistically significantly different than the PBS control (P < 0.01); cell motility (cell migration) ([2]; listed as Revaprazan): significantly (P < 0.01) increase cell motility; wound healing [3]: statistically significant increase in wound healing (P < 0.05); also recorded: statistically significantly different than the PBS control (P < 0.05); toxicity to yeast [4]: toxic at high concentrations
O=C(Nc1ccc(O)cc1)c1ccccc1O [osalmid] | could not confirm |  | anti-infection library screening result (Z-score) ([1]; 1 μM): hits
CCOc1ccc2nc3cc(N)ccc3c(N)c2c1 [ethacridine] |  |  | anti-infection library screening result (Z-score) ([1]; 10 μM): hits; cell motility (cell migration) [2]: did not result in a significant increase; wound healing [3]: did not result in a significant increase; toxicity to yeast [4]: toxic at high concentrations

Second part, led by results:

confirmation as 5-HTR4b ligand by dose response curves [1] | natural products library screening result (Z-score normalized to serotonin) ([1]; 10 μM) | Structure (SMILES) | further results
confirmed | hits | NC(Cc1c[nH]c2ccc(O)cc12)C(=O)O [5-HTP, D/L-5-hydroxytryptophan] | 
 | hits | N[C@@H](Cc1c[nH]c2ccc(O)cc12)C(=O)O [L-5-HTP, L-5-hydroxytryptophan] | 
could not confirm | hits | O=c1c2cc(O[C@@H]3O[C@H](CO)[C@@H](O)[C@H](O)[C@H]3O)c(O)cc2oc2cc(O)c([C@@H]3O[C@H](CO)[C@@H](O)[C@H](O)[C@H]3O)c(O)c12 [neomangiferin] | 
could not confirm | hits | COc1ccc(-c2oc3c(CC=C(C)C)c(O)cc(O)c3c(=O)c2O[C@@H]2O[C@@H](C)[C@H](O)[C@@H](O)[C@H]2O)cc1 [baohuoside I] | 
could not confirm |  | CC[n+]1c(-c2ccccc2)c2cc(N)ccc2c2ccc(N)cc21 [ethidium bromide] | anti-infection library screening result (Z-score) ([1]; 10 μM): hits
could not confirm | hits | O=c1c(-c2ccc(O)cc2)coc2cc(O[C@@H]3O[C@H](CO)[C@@H](O)[C@H](O)[C@H]3O)cc(O)c12 [genistin] | 
could not confirm |  | CN[C@@H]1[C@@H](O)[C@@H](O[C@@H]2[C@@H](O)[C@H](O[C@H]3O[C@H](CN)[C@@H](O)[C@H](O)[C@H]3O)[C@@H](N)C[C@H]2NC(=O)[C@@H](O)CN)OC[C@]1(C)O [isepamicin] | anti-infection library screening result (Z-score) ([1]; 1 μM): hits
